Experimental data gathered from unrelated publications.
Each line is one published result; the experiments were not run side by side.
ERBB2: Receptor tyrosine-protein kinase erbB-2 (ERBB2, Homo sapiens, UniProt P04626)
CYP2C19: Cytochrome P450 2C19 (CYP2C19, Homo sapiens, UniProt P33261)
60 kDa heat shock protein, mitochondrial: 60 kDa heat shock protein, mitochondrial (Homo sapiens, UniProt P10809)
SLC22A11: Solute carrier family 22 member 11 (SLC22A11, Homo sapiens, UniProt Q9NSA0)

| SMILES | target | test | test system | conditions | endpoint | value |
| --- | --- | --- | --- | --- | --- | --- |
| CNC(=O)c1ccc(Nc2ncc(C(F)(F)F)c(NCc3nccnc3N(C)S(C)(=O)=O)n2)cc1 | cGMP-dependent 3',5'-cyclic phosphodiesterase (PDE2A, Homo sapiens, UniProt O00408) | enzyme activity, inhibitor | – | – | IC50 | 3.8 µM |
| COC(=O)Nc1nc2ccc(C(=O)c3ccccc3)cc2[nH]1 | Tyrosine-protein kinase ABL1 (ABL1, Homo sapiens, UniProt P00519) | enzyme activity, inhibitor, mobility shift | – | – | IC50 | 1.78 µM |
| COc1ccc2[nH]c(C(=O)Nc3nc(CC(=O)O)cs3)cc2c1 | ERBB2 | enzyme activity, inhibitor | – | – | IC50 | 1.77 µM |
| Cn1cncc1[C@@](N)(c1ccc(Cl)cc1)c1ccc2c(c1)c(-c1cccc(Cl)c1)cc(=O)n2C | CYP2C19 | enzyme activity, inhibitor | human, liver microsomes | – | Ki | 0.75 µM |
| Cc1nn(C)c2ncc(C(=O)NCC3CC(Br)=NO3)c(Cl)c12 (stereo not drawn) | 60 kDa heat shock protein, mitochondrial | ATPase activity, inhibitor | – | – | IC50 | > 250 µM |
| O=C1CCc2ccccc2O1 | Carbonic anhydrase 2 (CA2, Homo sapiens, UniProt P00918) | enzyme activity, inhibitor, stopped-flow | – | – | Ki | 48.5 µM |
| O=C(O)Cc1csc(NC(=O)c2cc3ccccc3[nH]2)n1 | ERBB2 | enzyme activity, inhibitor | – | – | IC50 | 0.618 µM |
| Cn1nc2c(=O)n(C3CC3)cnc2c1[C@](O)(c1cnc(C(F)(F)F)c(Cl)c1)C(F)(F)F | CYP2C19 | enzyme activity, inhibitor | human, liver microsomes | pH 7.4 | IC50 | > 20 µM |
| O=C1CC[C@H](N2Cc3cc(N4CCN(CC5CCN(c6ccc([C@@H]7c8ccc(O)cc8CC[C@@H]7c7ccccc7)cc6)CC5)CC4)ccc3C2=O)C(=O)N1 | Androgen receptor (AR, Homo sapiens, UniProt P10275) | ligand displacement, radioligand | – | – | IC50 | 0.1 µM |
| Cn1ncc2c(Cl)c(C(=O)NCc3ccccc3)cnc21 | 60 kDa heat shock protein, mitochondrial | ATPase activity, inhibitor | – | – | IC50 | > 250 µM |
| Cn1nc2c(=O)n(C3CC3)ncc2c1[C@](O)(c1cnc(C(F)(F)F)c(Cl)c1)C(F)(F)F | CYP2C19 | enzyme activity, inhibitor | human, liver microsomes | pH 7.4 | IC50 | > 20 µM |
| Cn1c(=O)c2c(ncn2C)n(C)c1=O | SLC22A11 | transporter uptake, inhibitor, radiometric | – | oocytes | IC50 | 575 µM |
| O=C1c2cccc3c2[C@H](CCC3)CN1[C@@H]1CN2CCC1CC2 | 5-hydroxytryptamine receptor 3A (HTR3A, Homo sapiens, UniProt P46098) | ligand displacement, radioligand | – | – | Ki | 0.000246 µM |
| Nc1ncnc2c1ncn2[C@@H]1O[C@H](CO)[C@@H](O)[C@H]1O | SLC22A11 | transporter uptake, inhibitor, radiometric | – | oocytes | IC50 | > 2000 µM |
| CC(C)(C)OC(=O)N1CCN(Cc2ccn(Cc3ccc(Cl)cc3)c(=O)c2O)CC1 | Lysine-specific demethylase 3B (KDM3B, Homo sapiens, UniProt Q7LBC6) | enzyme activity, inhibitor, AlphaScreen | – | – | IC50 | 4.79 µM |
